Results as given in ChEMBL document CHEMBL2046311, “Design, synthesis, and molecular hybrids of caudatin and cinnamic acids as novel anti-hepatitis B virus agents” (Eur J Med Chem, 2012).

How the values were obtained:
Hepatitis B virus [1] = experiment: Antiviral activity against Hepatitis B virus infected in human HepG2(2.2.15) cells assessed as inhibition of viral surface antigen secretion by ELISA; assay type: functional, organism-based
How it was run: (§1)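 HepG 2.2.15 cells in RPMI-1640 with 10% fetal calf serum at 37 °C, 5% CO2. Compounds dissolved in DMSO, culture DMSO below 2.5 μL/mL. Secreted HBeAg and HBsAg measured by ELISA. IC50 values are means of at least two experiments.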

Hepatitis B virus [2] = experiment: Antiviral activity against Hepatitis B virus infected in human HepG2(2.2.15) cells assessed as inhibition of viral e antigen secretion by ELISA; assay type: functional, organism-based; how it was run: as §1
[3] = Cytotoxicity against human HepG2(2.2.15) cells by modified-MTT assay; assay type: cell-based
How it was run: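 HepG 2.2.15 cells in RPMI-1640 with 10% fetal calf serum at 37 °C, 5% CO2. Compounds in DMSO, final DMSO below 2.5 μL/mL. Viability read by modified MTT method. CC50 is the mean of at least two experiments.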

[4] = Selectivity index, ratio of CC50 for human HepG2(2.2.15) cells to IC50 for Hepatitis B virus infected in human HepG2(2.2.15) cells assessed as inhibition of viral surface antigen secretion; assay type: functional
How it was run: (§2)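 SI calculated as CC50 (MTT, HepG 2.2.15) divided by IC50 for the named read-out (HBV DNA by real-time PCR, or HBeAg or HBsAg secretion by ELISA), in the same cell line.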

[5] = Selectivity index, ratio of CC50 for human HepG2(2.2.15) cells to IC50 for Hepatitis B virus infected in human HepG2(2.2.15) cells assessed as inhibition of viral e antigen secretion; assay type: functional; how it was run: as §2
Hepatitis B virus [6] = experiment: Antiviral activity against Hepatitis B virus infected in human HepG2(2.2.15) cells assessed as inhibition of viral DNA replication by PCR analysis; assay type: functional, organism-based
How it was run: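 HepG 2.2.15 cells grown in RPMI-1640 with 10% fetal calf serum, […] and penicillin/streptomycin at 37 °C, 5% CO2. Compounds added in DMSO, kept below 2.5 μL/mL. HBV DNA quantified by SYBR Green real-time PCR with HBV-specific primers spanning 541–591 bp. IC50 values are means of at least two experiments.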

[7] = Selectivity index, ratio of CC50 for human HepG2(2.2.15) cells to IC50 for Hepatitis B virus infected in human HepG2(2.2.15) cells assessed as inhibition of viral DNA replication; assay type: functional; how it was run: as §2

SMILES: CC(=O)[C@]1(OC(=O)/C=C/c2ccccc2[N+](=O)[O-])CC[C@@]2(O)[C@]1(C)[C@H](OC(=O)/C=C(\C)C(C)C)C[C@@H]1[C@@]3(C)CC[C@H](OC(=O)/C=C/c4ccccc4[N+](=O)[O-])CC3=CC[C@]12O
- IC50 (Hepatitis B virus [1]): 116 µM
- IC50 (Hepatitis B virus [2]): 522 µM
- CC50 [3]: > 1740 µM
- Ratio CC50/IC50 [4]: >15
- Ratio CC50/IC50 [5]: >3.3
- IC50 (Hepatitis B virus [6]): > 434 µM

SMILES: CC(=O)[C@]1(O)CC[C@@]2(O)[C@]1(C)[C@H](OC(=O)/C=C(\C)C(C)C)C[C@@H]1[C@@]3(C)CC[C@H](OC(=O)/C=C/c4cc(C(F)(F)F)cc(C(F)(F)F)c4)CC3=CC[C@]12O
- IC50 (Hepatitis B virus [1]): 433 µM
- IC50 (Hepatitis B virus [2]): 612 µM
- CC50 [3]: > 1280 µM
- Ratio CC50/IC50 [4]: >3
- Ratio CC50/IC50 [5]: >2.1
- IC50 (Hepatitis B virus [6]): > 321 µM

SMILES: COc1cc(/C=C/C(=O)O[C@H]2CC[C@@]3(C)C(=CC[C@]4(O)[C@@H]3C[C@@H](OC(=O)/C=C(\C)C(C)C)[C@@]3(C)[C@]4(O)CC[C@@]3(O)C(C)=O)C2)ccc1OC(C)=O
- IC50 (Hepatitis B virus [1]): < 9.97 µM
- IC50 (Hepatitis B virus [2]): 653 µM
- CC50 [3]: < 9.97 µM
- IC50 (Hepatitis B virus [6]): 4.39 µM
- Ratio CC50/IC50 [7]: <2.3

SMILES: CC(=O)[C@]1(OC(=O)/C=C/c2ccc(Cl)cc2)CC[C@@]2(O)[C@]1(C)[C@H](OC(=O)/C=C(\C)C(C)C)C[C@@H]1[C@@]3(C)CC[C@H](OC(=O)/C=C/c4ccc(Cl)cc4)CC3=CC[C@]12O
- IC50 (Hepatitis B virus [1]): > 290 µM
- IC50 (Hepatitis B virus [2]): > 290 µM
- CC50 [3]: > 1160 µM
- IC50 (Hepatitis B virus [6]): > 290 µM

SMILES: CC(=O)[C@]1(O)CC[C@@]2(O)[C@]1(C)[C@H](OC(=O)/C=C(\C)C(C)C)C[C@@H]1[C@@]3(C)CC[C@H](OC(=O)/C=C/c4cccc(C(F)(F)F)c4)CC3=CC[C@]12O
- IC50 (Hepatitis B virus [1]): 112 µM
- IC50 (Hepatitis B virus [2]): > 1190 µM
- CC50 [3]: 718 µM
- Ratio CC50/IC50 [4]: 6.4
- IC50 (Hepatitis B virus [6]): 14.9 µM
- Ratio CC50/IC50 [7]: 48.3

SMILES: CC(=O)[C@]1(O)CC[C@@]2(O)[C@]1(C)[C@H](OC(=O)/C=C(\C)C(C)C)C[C@@H]1[C@@]3(C)CC[C@H](OC(=O)/C=C/c4ccc(C)cc4)CC3=CC[C@]12O
- IC50 (Hepatitis B virus [1]): 108 µM
- IC50 (Hepatitis B virus [2]): > 550 µM
- CC50 [3]: 550 µM
- Ratio CC50/IC50 [4]: 5.1
- IC50 (Hepatitis B virus [6]): 12 µM
- Ratio CC50/IC50 [7]: 46

SMILES: CC(=O)[C@]1(O)CC[C@@]2(O)[C@]1(C)[C@H](OC(=O)/C=C(\C)C(C)C)C[C@@H]1[C@@]3(C)CC[C@H](OC(=O)/C=C/c4ccc(Cl)cc4)CC3=CC[C@]12O
- IC50 (Hepatitis B virus [1]): 119 µM
- IC50 (Hepatitis B virus [2]): > 701 µM
- CC50 [3]: 701 µM
- Ratio CC50/IC50 [4]: 5.9
- IC50 (Hepatitis B virus [6]): 16.3 µM
- Ratio CC50/IC50 [7]: 43.1

SMILES: CC(=O)[C@]1(O)CC[C@@]2(O)[C@]1(C)[C@H](OC(=O)/C=C(\C)C(C)C)C[C@@H]1[C@@]3(C)CC[C@H](OC(=O)/C=C/c4ccc(O)c(O)c4)CC3=CC[C@]12O
- IC50 (Hepatitis B virus [1]): 16.1 µM
- IC50 (Hepatitis B virus [2]): > 567 µM
- CC50 [3]: 8.49 µM
- IC50 (Hepatitis B virus [6]): 9.1 µM

SMILES: CC(=O)[C@]1(O)CC[C@@]2(O)[C@]1(C)[C@H](OC(=O)/C=C(\C)C(C)C)C[C@@H]1[C@@]3(C)CC[C@H](OC(=O)/C=C/c4cccc(OC(F)(F)F)c4)CC3=CC[C@]12O
- IC50 (Hepatitis B virus [1]): 236 µM
- IC50 (Hepatitis B virus [2]): > 584 µM
- CC50 [3]: 584 µM
- Ratio CC50/IC50 [4]: 2.5
- IC50 (Hepatitis B virus [6]): 5.71 µM
- Ratio CC50/IC50 [7]: 102.3

SMILES: CC(=O)Oc1ccc(/C=C/C(=O)O[C@H]2CC[C@@]3(C)C(=CC[C@]4(O)[C@@H]3C[C@@H](OC(=O)/C=C(\C)C(C)C)[C@@]3(C)[C@]4(O)CC[C@@]3(O)C(C)=O)C2)cc1
- IC50 (Hepatitis B virus [1]): < 6.96 µM
- IC50 (Hepatitis B virus [2]): 231 µM
- CC50 [3]: < 6.96 µM
- IC50 (Hepatitis B virus [6]): 3.42 µM
- Ratio CC50/IC50 [7]: <2

SMILES: COc1cccc(/C=C/C(=O)O[C@H]2CC[C@@]3(C)C(=CC[C@]4(O)[C@@H]3C[C@@H](OC(=O)/C=C(\C)C(C)C)[C@@]3(C)[C@]4(O)CC[C@@]3(OC(=O)/C=C/c3cccc(OC)c3)C(C)=O)C2)c1
- IC50 (Hepatitis B virus [1]): > 1370 µM
- IC50 (Hepatitis B virus [2]): > 1370 µM
- CC50 [3]: > 1370 µM
- IC50 (Hepatitis B virus [6]): > 342 µM

SMILES: CC(=O)[C@]1(O)CC[C@@]2(O)[C@]1(C)[C@H](OC(=O)/C=C(\C)C(C)C)C[C@@H]1[C@@]3(C)CC[C@H](OC(=O)/C=C/c4c(F)c(F)c(F)c(F)c4F)CC3=CC[C@]12O
- IC50 (Hepatitis B virus [1]): 26.3 µM
- IC50 (Hepatitis B virus [2]): 353 µM
- CC50 [3]: < 8.22 µM
- IC50 (Hepatitis B virus [6]): 9.9 µM
